Experimental data as given in PubChem BioAssay AID624467 (The Scripps Research Institute Molecular Screening Center, 2012).
In all, about 360,000 compounds went through this assay and about 3,600 (1%) were called active.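 The calls were made as follows: active = activation above the mean activation of all test compounds in the run plus 3 SD (cut at about 38% in these data); inactive = the rest.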 The entries come from a sample that favours actives as a whole.

Target: Trace amine-associated receptor 1 (Homo sapiens) (UniProt Q96RJ0)
Sequence (Q96RJ0 whole entry, looked up): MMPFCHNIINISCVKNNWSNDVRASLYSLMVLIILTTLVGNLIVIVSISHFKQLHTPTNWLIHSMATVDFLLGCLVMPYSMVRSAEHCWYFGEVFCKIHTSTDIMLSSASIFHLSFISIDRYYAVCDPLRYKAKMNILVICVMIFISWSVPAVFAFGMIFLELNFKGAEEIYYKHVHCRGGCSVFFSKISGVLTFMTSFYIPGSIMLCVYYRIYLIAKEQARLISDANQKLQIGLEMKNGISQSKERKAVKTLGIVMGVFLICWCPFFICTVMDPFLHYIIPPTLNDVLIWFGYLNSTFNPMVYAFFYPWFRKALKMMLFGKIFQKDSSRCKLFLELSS
Experiment: human TAAR1 agonists, primary screen, Fluo-8 calcium fluorescence, CHO RD-HGA16 cells (AID 624467)
Conditions: CHO RD-HGA16 TAAR1, Fluo-8 calcium fluorescence; at 3 µM; hits give high values; vehicle wells 0%, saturating PEA agonist 100%
Outline: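 Benchmarks: low control DMSO, high control PEA (EC100); System: CHO RD-HGA16 cells carrying human TAAR1 plus Gα16; Detection: Fluo-8 fluorescence, 5 s baseline then 140 s kinetic read; Schedule: 17-24 h plating, Fluo-8 75 min 37 °C, 30 min RT; Read-out basis: % activation from peak over basal fluorescence ratio, DMSO-to-PEA scaled.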

**Q.** For CC(=O)c1cccc(NC(=O)N2CCCC2C(=O)NCCc2ccccc2)c1 (centres undefined), which activation is on record?
**A.** 4.48% (inactive)

**Q.** O=C(O)C1CCN(S(=O)(=O)N2CCOCC2)CC1 was tested. Which activation did it give?
**A.** 7.75% (inactive)

**Q.** How did the activation turn out when CC1CCN(C(=O)CCc2nnc3ccc(NCc4ccco4)nn23)CC1 was run?
**A.** 6.46% (inactive)

**Q.** With COc1ccc(CC(N)c2csc(NC(=O)Nc3ccc(C(C)C)cc3)n2)cc1 (centres undefined) as the compound, how does the activation read?
**A.** 47.2% (active)

**Q.** C/C(COc1ccccc1)=N\NC(=O)c1nnn(-c2nonc2N)c1-c1ccc(C)cc1 was tested. Which activation did it give?
**A.** 6.16% (inactive)

**Q.** With COc1ccc(C(CNC(=O)c2cccc(S(=O)(=O)Nc3ccccc3Cl)c2)N2CCOCC2)cc1 (centres undefined) as the compound, how does the activation read?
**A.** -1.44% (inactive)

**Q.** O=C(Cn1nc(C(=O)O)c2ccccc2c1=O)Nc1ccc(F)cc1 was tested. Which activation did it give?
**A.** 6.51% (inactive)

**Q.** With O=C(/C=C/c1ccco1)NC(=S)N1CCCCC1 as the compound, how does the activation read?
**A.** 1.82% (inactive)

**Q.** Which activation does the source give for CCOc1ccc(-n2c(SCC(=O)NC3CCS(=O)(=O)C3)nnc2-c2cccnc2)cc1 (centres undefined) here?
**A.** -0.1% (inactive)

**Q.** With Cc1ccc(NC(=O)Nc2cc(-c3ccccc3)nn2C)cc1Cl as the compound, how does the activation read?
**A.** 11.2% (inactive)

**Q.** How did the activation turn out when COC(=O)c1c(-c2ccc(OC)cc2)c2c(c3c4ccccc4n(S(=O)(=O)c4ccc(C)cc4)c13)C(=O)N(C)C2 was run?
**A.** -0.97% (inactive)

**Q.** Which activation does the source give for COc1ccc(OC)c(C(c2nnnn2C(C)(C)C)N2CCc3ccccc3C2)c1 (centres undefined) here?
**A.** 64.7% (active)

**Q.** CC(C)[C@H](NC(=O)N1CCn2c1nc1ccccc12)C(=O)NC1CC1 was tested. Which activation did it give?
**A.** 1.88% (inactive)

**Q.** For COC(=O)[C@]12C[C@H](CC(=O)NCc3ccc(C)o3)C(=O)N(CCC3=CCCCC3)C1=C[C@H](C(C)(C)C)O[C@@H]2C, which activation is on record?
**A.** -2.27% (inactive)

**Q.** Which activation does the source give for O=C(O)CC(SCC(=O)Nc1ccc(Br)cc1)C(=O)O (centres undefined) here?
**A.** 5.77% (inactive)

**Q.** Which activation does the source give for CC(=O)NC(=S)NNC(=O)c1ccc(Br)cc1 here?
**A.** 6.34% (inactive)

**Q.** With Cc1cc2oc(=O)cc(-c3ccccc3)c2c(C)c1-c1ccc(OC(F)(F)F)cc1 as the compound, how does the activation read?
**A.** 2.46% (inactive)

**Q.** For Cc1ccc(C)c(CN2CCC(CNC(=O)Nc3ccc(C)c(F)c3)CC2)c1, which activation is on record?
**A.** 2.76% (inactive)

**Q.** How did the activation turn out when CN(C)C(=O)N1CCN(C(=O)[C@@H](Cc2ccccc2)NC(=O)[C@H]2O[C@@H](n3ccc(N)nc3=O)[C@H](O)[C@@H]2O)CC1 was run?
**A.** 1.21% (inactive)

**Q.** With O=C(N[C@H](Cc1ccccc1)C(=O)N1CCCN(Cc2cccs2)CC1)[C@H]1O[C@@H](n2ccc(=O)[nH]c2=O)[C@H](O)[C@@H]1O as the compound, how does the activation read?
**A.** 0.87% (inactive)

**Q.** How did the activation turn out when CSc1ccc(CCNC(=O)C2CCN(c3nnc(-n4cccc4)s3)CC2)cc1 was run?
**A.** -0.88% (inactive)

**Q.** c1ccc(Nc2nc(N3CCOCC3)c3ccccc3n2)cc1 was tested. Which activation did it give?
**A.** 98.4% (active)

**Q.** How did the activation turn out when COC(=O)c1ccc2nc(-c3ccc(OC)c(OC)c3)c(Cc3ccccc3)n2c1 was run?
**A.** -2.01% (inactive)

**Q.** For COc1cc(OC)cc(C(=O)N[C@H](C(=O)OCC(=O)NC(C)c2ccccc2)C(C)C)c1 (some centres undefined), which activation is on record?
**A.** 78.4% (active)

**Q.** How did the activation turn out when C=CCNC(=O)/C=C/c1ccc(C(C)C)cc1 was run?
**A.** -2.85% (inactive)

**Q.** For O=C(NCCc1ccc(F)cc1)c1n[nH]c2ccccc12, which activation is on record?
**A.** 1.79% (inactive)

**Q.** For Cc1cc(CN(C)C(=O)c2cc(COc3ccc(C)c(C)c3)on2)n[nH]1, which activation is on record?
**A.** 2.87% (inactive)

**Q.** COc1ccc(C(=O)NC(=O)CSc2nnc(-c3ccco3)n2-c2ccccc2)cc1 was tested. Which activation did it give?
**A.** 1.34% (inactive)

**Q.** With COc1ccc(C(=O)NNC(=S)NC(=O)c2ccccc2)cc1 as the compound, how does the activation read?
**A.** 130% (active)

**Q.** For CCCCCC(=O)NC(=S)NNC(=O)c1ccc([N+](=O)[O-])cc1, which activation is on record?
**A.** 71.7% (active)

**Q.** Which activation does the source give for N#Cc1ccc(-c2nc3cc(C#N)c(C#N)cc3nc2-c2ccccc2)cc1C#N here?
**A.** 2.52% (inactive)

**Q.** With CCN(CC(=O)Nc1c(F)cccc1F)C(=O)c1ccc(S(=O)(=O)N2CCCCC2)cc1 as the compound, how does the activation read?
**A.** 8.1% (inactive)

**Q.** For [2H]C(CCOS(N)(=O)=O)c1ccccc1 (centres undefined), which activation is on record?
**A.** -0.46% (inactive)

**Q.** COC(=O)Cc1csc(Nc2c(C)n(C)n(-c3ccccc3)c2=O)n1 was tested. Which activation did it give?
**A.** 7.82% (inactive)

**Q.** Cc1ccc(C)c(-n2nnnc2SCC(=O)c2c(N)n(C)c(=O)n(C)c2=O)c1 was tested. Which activation did it give?
**A.** 2.95% (inactive)

**Q.** For O=S(=O)(c1ccc(Br)c2ccccc12)N1CCOCC1, which activation is on record?
**A.** 3.96% (inactive)

**Q.** COC(=O)[C@@H](Cc1ccccc1)NC(=O)NCCc1ccccc1 was tested. Which activation did it give?
**A.** -0.6% (inactive)

**Q.** With NC(=O)c1cc(-c2cccnc2)nc2ccc(Br)cc12 as the compound, how does the activation read?
**A.** 0.6% (inactive)

**Q.** How did the activation turn out when O=C(Nc1ccncc1)Nc1ccc(F)cc1 was run?
**A.** 78.9% (active)

**Q.** With CCCCCCn1c(CN2CCCC(C)C2)nc2c1c(=O)n(C)c(=O)n2C (centres undefined) as the compound, how does the activation read?
**A.** 0.08% (inactive)

**Q.** Which activation does the source give for COc1ccc(CC(=O)Nc2sc(Cc3ccccc3)c(C)c2C(N)=O)cc1 here?
**A.** 3.38% (inactive)

**Q.** CCN(CC)CCCC(C)n1c2nc(=O)[nH]c(=O)c-2nc2cc(Cl)ccc21 (centres undefined) was tested. Which activation did it give?
**A.** 244% (active)

**Q.** CC1(Oc2ccccc2-c2ccno2)CCN(Cc2ccc(-c3ccccc3)o2)C1 (centres undefined) was tested. Which activation did it give?
**A.** 1.77% (inactive)

**Q.** With CCc1ccc2oc(-c3ccc(N)cc3)nc2c1 as the compound, how does the activation read?
**A.** 11.3% (inactive)

**Q.** With Cc1ccc(S(=O)(=O)N(CC(=O)N2CCc3ccccc3C2)c2cccc(Cl)c2)cc1 as the compound, how does the activation read?
**A.** 49.8% (active)

**Q.** CC1CCCN(c2cccc3c2S(=O)(=O)N(Cc2ccc(F)cc2)[C@@H](C)[C@H](c2ccccc2)O3)C1 (some centres undefined) was tested. Which activation did it give?
**A.** 0.84% (inactive)

**Q.** For CC1CCN(C(=O)c2ncn3c2C(=O)N[C@@H](C)C3)CC1, which activation is on record?
**A.** 0.53% (inactive)

**Q.** For O=[N+]([O-])c1cccc(S(=O)(=O)NCc2ccccn2)c1, which activation is on record?
**A.** 2.02% (inactive)

**Q.** Which activation does the source give for CCOC(=O)Cc1csc(NC(NC(=O)OCC)(C(F)(F)F)C(F)(F)F)n1 here?
**A.** 11.4% (inactive)

**Q.** For CCCOc1ccc(-c2c(C(=O)N/N=C/c3ccco3)nnn2-c2nonc2N)cc1, which activation is on record?
**A.** 74.1% (active)

**Q.** How did the activation turn out when CCOc1ccc(C(=O)Nc2nccs2)cc1[N+](=O)[O-] was run?
**A.** 5.29% (inactive)

**Q.** O=C(CN1CCc2ccccc21)NC(c1ccccc1)c1ccccc1 was tested. Which activation did it give?
**A.** -0.06% (inactive)

**Q.** How did the activation turn out when NC(N)=N/N=C/c1ccc(OCc2ccc(Cl)cc2Cl)cc1 was run?
**A.** 84.3% (active)

**Q.** For CCOc1ccc(Br)cc1S(=O)(=O)N1CCC(C(=O)O)CC1, which activation is on record?
**A.** -0.19% (inactive)
